High-throughput results deposited in PubChem by several laboratories.
Compounds with a hit are over-represented: about 1.6% of the library has one in this group of screens.
p-CIP stab down: p/CIP protein destabilization | Q05BA5 | F442A p/CIP-EGFP cells, EGFP fluorescence, 16 h | decrease of EGFP signal, % at 10 µM | 290,000 compounds, 0.01% hits;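 active = EGFP signal decrease of at least 30% at 10 µM or well 3 SD below plate mean, unless failing retest; inactive = the rest, including hits failing retest or dose response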
MT1-MMP act inh: inhibitors of human MT1-MMP activation; P50281; HT1080 RFP-PRO-GFP cells, GFP/RFP ratio fluorescence, overnight; percent of plate control window, DMSO zero; GFP/RFP ratio change, % at 20 µM; 360,000 compounds, 0.061% hits; AID 651647;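 active = GFP/RFP ratio change of at least 30% with cell ATP level not reduced by more than half and red fluorescence within 50% of control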
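Assay system: HT1080 cells carrying an RFP-PRO-GFP reporter | Dosing: Single dose of 20 µM compound, 1% DMSO final | Incubation: Cells overnight before dosing, compound overnight, 37 °C, 5% CO2 | Evaluation: GFP/RFP fluorescence ratio | Control set: DMSO and RFP-L50D-GFP cell wells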
MsrA inhibitor: bovine MsrA inhibition. AID 651718. purified bovine MsrA, absorbance read-out. 360,000 compounds, 0.75% hits. inhibition, % at 15.5 µM; in the data active = inhibition above about 4.5%
bovine MsrA act: activates bovine MsrA enzyme. purified bovine MsrA, absorbance read-out. activation, % at 10.6 µM. 360,000 compounds, 0.3% hits. AID 602163; in the data active = activation above about 7.5%
SKN-1 inh: blocks SKN-1 activity in C. elegans; inhibition, % at 21.8 µM; 360,000 compounds, 0.49% hits; C. elegans VP596 Pgst-4::GFP/RFP ratio, acrylamide-induced, 24 h; AID 624304;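 active = interference check ratio from 0.5 to 1.5 plus GFP to RFP signal ratio inhibition reaching or exceeding a fixed threshold, cut at about 30% in these data, passing the limit was not always enough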
Each line names hits and unclear results; the compound was inactive in the other large screens.

O=[N+]([O-])c1ccc(OCc2cnc(Cl)s2)cc1	SKN-1 inh 54
N#C/C(=C(/O)c1ccccc1F)c1nc2cc(C(F)(F)F)ccc2s1	MsrA inhibitor 4.7
CCOC(=O)C1Nc2ccccc2C2C(O)C(O)CC12 (stereo not drawn)	MT1-MMP act inh 46 (no result: p-CIP stab down)
CCn1c2ccccc2c2cc(NC(=O)CSc3nnc(-c4ccc(OC)c(OC)c4)n3N)ccc21	SKN-1 inh 36
Clc1ncccc1-c1nnn(-c2ccccc2Br)n1	SKN-1 inh 53
C/C(=C\C(=O)c1ccccc1)NCc1ccc(F)cc1	SKN-1 inh 33
CN1OC[C@@H]2CN(C(=O)c3ccc([N+](=O)[O-])cc3)[C@H](c3ccccc3Br)C[C@@H]21	none (no result: p-CIP stab down, MT1-MMP act inh, bovine MsrA act, SKN-1 inh)
O=C(N[C@@H](Cc1cccnc1)C(=O)N1CCC[C@H]1C(=O)NC1CCCC1)C1CC1	none (no result: p-CIP stab down, MT1-MMP act inh, bovine MsrA act, SKN-1 inh)
O=C(Nc1ccc(Cl)cc1)NC1CCCCNC1=O (stereo not drawn)	SKN-1 inh 36
Cc1ccc(/C=C2\SC(N)=NC2=O)s1	none
CC(C)C[C@@H]1COc2cc(N3CCOCC3)ccc2S(=O)(=O)N1	none (no result: p-CIP stab down, MT1-MMP act inh, bovine MsrA act, SKN-1 inh)
COCCNC(=O)c1ccc(-c2cn[nH]c2)c2ccoc12	none (no result: p-CIP stab down)
CCN(CC)CCC(c1cc(OC)c(OC)c(OC)c1)c1c(OC)cc(OC)c2c(C)cc(=O)oc12 (stereo not drawn)	SKN-1 inh 40
Cc1nc2cc[nH]n2c(=O)c1CCc1ccccc1	none (no result: p-CIP stab down, MT1-MMP act inh, bovine MsrA act, SKN-1 inh)
N#Cc1ccc(-c2cccnc2)nc1SCC(=O)Nc1sc2c(c1C#N)CCC2	SKN-1 inh 39 (no result: MsrA inhibitor)
C[C@@H]1COc2cc(N3CCCCC3)ccc2S(=O)(=O)N1	none (no result: p-CIP stab down, MT1-MMP act inh, bovine MsrA act, SKN-1 inh)
O=C(NCCN1CCC(n2c(=O)[nH]c3cc(Cl)ccc32)CC1)c1ccc(F)cc1	none (no result: p-CIP stab down, MT1-MMP act inh, bovine MsrA act, SKN-1 inh)
Cc1cc(N)ncc1[N+](=O)[O-]	MsrA inhibitor 4.6 (no result: p-CIP stab down)
CCOC(=O)c1[nH]c(C)c(/C(O)=C2\C(=O)C(=O)N(CCCN3CCOCC3)C2c2cccnc2)c1C (stereo not drawn)	none
COc1ccc(C(=O)N/N=C/c2ccc(N3CCOCC3)s2)cc1OC	none (no result: p-CIP stab down)
Cc1ccccc1NC(=O)CSC1=C(C#N)C(c2ccsc2)CC(=O)N1 (stereo not drawn)	SKN-1 inh 38
Clc1cccc(CSc2ccc(-c3ccco3)nn2)c1	SKN-1 inh 67
O=C1c2ccccc2C(=O)c2c1ccc(C(=O)N1CCCCC1)c2NCCO	SKN-1 inh 40
c1ccc(-c2ccc(-c3nc(-c4ccncc4)no3)cc2)cc1	none
CC(C)C[C@@H]1COc2cc(N3CCCC3)ccc2S(=O)(=O)N1	none (no result: p-CIP stab down, MT1-MMP act inh, bovine MsrA act, SKN-1 inh)
COc1ccc(N=Nc2ccc3ccccc3c2)c(O)c1	SKN-1 inh 33
COc1ccccc1S(=O)(=O)N(C)C[C@H]1Oc2cc(Br)ccc2S(=O)(=O)N([C@@H](C)CO)C[C@H]1C	none (no result: p-CIP stab down)
CC(C)(C)C(=O)COC(=O)c1c2c(nc3ccccc13)CCC2	none
CCOC(=O)/C(C#N)=C/Nc1ccccc1NS(=O)(=O)c1ccc(C)c(C)c1	none
Clc1ccc(-c2cn3cc(Br)ccc3n2)cc1Cl	SKN-1 inh 57
COC(=O)Cc1nnn2c1[C@H](C)[C@@H](OC)c1cccc(Cl)c1-2	none (no result: p-CIP stab down, MT1-MMP act inh, bovine MsrA act, SKN-1 inh)
COc1ccc(/C=N/Nc2cc(C)nc(N3CCOCC3)n2)cc1OC	none
CCn1c(C)c(C)c2cc(C(=O)N3CCN(c4ccccc4)CC3)ccc21	SKN-1 inh 46
CCNC(=O)N1C[C@H]2CON(C)[C@H]2C[C@H]1c1ccc(N2CCCCC2)cc1	none (no result: p-CIP stab down, MT1-MMP act inh, bovine MsrA act, SKN-1 inh)
COCC(=O)NCc1ccc2c(c1)cc(C)n2C	SKN-1 inh 47
C=CCN1C[C@H](COC(=O)c2cccc(C)c2)Oc2cccc(F)c2S1(=O)=O	none (no result: p-CIP stab down, MT1-MMP act inh, bovine MsrA act, SKN-1 inh)
Cc1ccc(S(=O)(=O)N(C)[C@H]2C[C@H]3c4[nH]c5c(-c6ccccc6)cccc5c4CCN3C(=O)[C@H]2[C@H](C)O)cc1	none (no result: p-CIP stab down, MT1-MMP act inh, bovine MsrA act, SKN-1 inh)
CCOc1ccc(C(=O)c2nc3c(n2O)CCCC3)cc1	MsrA inhibitor 5.0
O=C(/C=C/Sc1ccccc1)c1ccc(Cl)cc1	SKN-1 inh 36
COc1ccccc1C(=O)N/C(=C\c1cn(C)c2ccccc12)C(=O)N1CCOCC1	none
COC(=O)C1=C(C)N(Cc2cccc(C(F)(F)F)c2)C(=NCc2cc(OC)c(OC)c(OC)c2)NC1c1cccc(F)c1 (stereo not drawn)	none (no result: p-CIP stab down, MT1-MMP act inh, bovine MsrA act, SKN-1 inh)
COc1ccccc1NC(=O)CN1CCN(C2c3ccccc3-c3ccccc32)CC1	SKN-1 inh 37
COc1cccc(CNC(=O)[C@H]2CCCN2C(=O)[C@H]2CCCN2C(=O)c2cccc(Cl)c2)c1	none (no result: p-CIP stab down, MT1-MMP act inh, bovine MsrA act, SKN-1 inh)
COc1ccc(C(=O)N/N=C/c2cccnc2)cc1	none
Cn1c(=O)cc(Cl)[nH]c1=O	none
CCOc1cc(C(c2c(C)[nH][nH]c2=O)c2c(C)[nH][nH]c2=O)ccc1OS(=O)(=O)c1ccc(C)cc1	SKN-1 inh 46
O=c1c2ccccc2nc(/C=C/c2ccccc2)n1CCCO	MsrA inhibitor 4.6
CC(NC(=O)Nc1nnc(C(F)(F)F)s1)(C(F)(F)F)C(F)(F)F	SKN-1 inh 32
O=C(Nc1ccc(Cl)c(C(F)(F)F)c1)c1ccco1	SKN-1 inh 44
CN1CCCCC(NC(=O)c2cccc(C(F)(F)F)c2)C1=O (stereo not drawn)	none (no result: p-CIP stab down, MT1-MMP act inh, bovine MsrA act, SKN-1 inh)
c1ccc(-c2nc(-c3ccncc3)no2)cc1	SKN-1 inh 69
COC(=O)c1ccc(C#Cc2ccccc2)o1	SKN-1 inh 37
c1ccc(-c2ccc(-c3nc(-c4cccnc4)no3)cc2)cc1	SKN-1 inh 43
CC(C)(C)S(=O)(=O)N1C[C@H]2CC(=O)C=C2[C@@H]1CCO	none (no result: p-CIP stab down, MT1-MMP act inh, bovine MsrA act, SKN-1 inh)
Brc1ccc(-c2nc(-c3ccncc3)no2)o1	SKN-1 inh 49 (no result: MT1-MMP act inh)
OCc1ccccc1CNCc1ccccc1	none
CCn1cc(C(=O)OCC(=O)NCc2ccc3c(c2)OCO3)c(=O)c2ccc(C)nc21	SKN-1 inh 35
Cc1[nH]n(-c2cccc3ccccc23)c(=O)c1C=Nc1ccc2[nH]c(=O)[nH]c2c1	SKN-1 inh 41
CN(C)c1ccc2nc3ccc(=O)cc-3sc2c1	none (no result: p-CIP stab down)
Cc1c(C(=O)Nc2cccc(C(F)(F)F)c2)oc2ccc(S(=O)(=O)N3CCOCC3)cc12	SKN-1 inh 36
Cc1cc(N(C)C)ccc1N=Nc1ccc2ncccc2c1	SKN-1 inh 69
Cc1ccccc1S(=O)(=O)N1CCCc2nc(C)c(C)cc21	none (no result: p-CIP stab down, MT1-MMP act inh, bovine MsrA act, SKN-1 inh)
Cc1c(C)n(Cc2ccc(F)cc2)c2ccc(C(=O)N3CCN(c4ccccn4)CC3)cc12	SKN-1 inh 59
N=c1oc2ccccc2cc1-c1nc(-c2ccccc2)cs1	SKN-1 inh 58
Cc1ccccc1S(=O)(=O)N1CCCc2nc(-c3ccc(F)cc3)ccc21	none (no result: p-CIP stab down, MT1-MMP act inh, bovine MsrA act, SKN-1 inh)
